According to ChEMBL document CHEMBL1156340 (J Med Chem, 2010):
≈ marks a conversion by molar mass, not a printed value.

Experiments:
[1] = Plasma clearance in cynomolgus monkey at 1 mg/kg, iv; type: ADME, organism-based, Macaca fascicularis; parameters: dose 1 mg/kg, route intravenous
Procedure, shortened: (§1)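 Single-dose plasma pharmacokinetics with at least 3 animals per study. Tmax comes from oral dosing, and clearance and Vss from the parenteral arm. In rat that arm was given intra-arterially; in mouse, dog and monkey it was intravenous. Bioavailability is absolute, comparing the oral and parenteral arms.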

[2] = Oral bioavailability in Sprague-Dawley rat at 10 mg/kg; type: ADME, organism-based; conditions: in vivo; procedure, shortened: as §1
[3] = Cmax in dog at 2 mg/kg, po; type: ADME, organism-based, Canis lupus familiaris; parameters: dose 2 mg/kg, route oral; conditions: in vivo
Procedure, shortened: (§2)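 Single-dose pharmacokinetics in each species by oral and intravenous routes; the rat intravenous arm was given intra-arterially. n ≥ 3 per study. Mouse exposure is reported as AUC0-8h.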

[4] = AUC (0 to 8 h) in BALB/c mouse at 12 mg/kg, po; conditions: plasma
[5] = Crystalline aqueous solubility at pH 6.5; type: physicochemical; conditions: aqueous solution
[6] = Half life in BALB/c mouse at 6 mg/kg, iv; type: ADME, organism-based; parameters: dose 6 mg/kg, route intravenous; conditions: in vivo; procedure, shortened: as §2
[7] = Plasma clearance in Sprague-Dawley rat at 5 mg/kg, ia; type: ADME, organism-based; parameters: dose 5 mg/kg, route intra-arterial; procedure, shortened: as §1
[8] = AUC (0 to 8 h) in BALB/c mouse at 6 mg/kg, iv; conditions: plasma
[9] = AUC in Sprague-Dawley rat at 10 mg/kg, po; type: ADME, organism-based; parameters: dose 10 mg/kg, route oral; conditions: plasma
Procedure, shortened: (§3)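 Single-dose pharmacokinetic study with at least 3 animals per study; the ia route is intra-arterial administration.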

[10] = Half life in dog at 1 mg/kg, iv; type: ADME, organism-based, Canis lupus familiaris; parameters: dose 1 mg/kg, route intravenous; conditions: in vivo; procedure, shortened: as §2
[11] = Volume of distribution at steady state in cynomolgus monkey at 1 mg/kg, iv; type: ADME, organism-based, Macaca fascicularis; parameters: dose 1 mg/kg, route intravenous; conditions: in vivo, read-out: Vdss; procedure, shortened: as §1
[12] = AUC in cynomolgus monkey at 1 mg/kg, iv; type: ADME, organism-based, Macaca fascicularis; parameters: dose 1 mg/kg, route intravenous; conditions: plasma; procedure, shortened: as §3
Liver microsomes [13] = test: Metabolic stability in rat liver microsomes assessed as glutathione conjugate at 30 uM in presence of glutathione; type: ADME, Microsome
Procedure, shortened: (§4)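 Liver microsomes (mouse, rat or human) were fortified with 5 mM glutathione and incubated with 30 μM compound, then screened for glutathione conjugates.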

[14] = Crystalline aqueous solubility at pH 7.9; type: physicochemical; conditions: aqueous solution
[15] = AUC in Sprague-Dawley rat at 5 mg/kg, ia; type: ADME, organism-based; parameters: dose 5 mg/kg, route intra-arterial; conditions: plasma; procedure, shortened: as §3
[16] = Cmax in BALB/c mouse at 12 mg/kg, po; type: ADME, organism-based; parameters: dose 12 mg/kg, route oral; conditions: in vivo; procedure, shortened: as §2
[17] = Oral bioavailability in dog at 2 mg/kg, po; type: ADME, organism-based, Canis lupus familiaris; conditions: in vivo; procedure, shortened: as §1
[18] = Tmax in Sprague-Dawley rat at 10 mg/kg, po; type: ADME, organism-based; parameters: dose 10 mg/kg, route oral; conditions: in vivo; procedure, shortened: as §1
[19] = AUC in dog at 2 mg/kg, po; type: ADME, organism-based, Canis lupus familiaris; parameters: dose 2 mg/kg, route oral; conditions: plasma; procedure, shortened: as §3
[20] = Oral bioavailability in cynomolgus monkey at 2 mg/kg, po; type: ADME, organism-based, Macaca fascicularis; conditions: in vivo; procedure, shortened: as §1
[21] = AUC in cynomolgus monkey at 2 mg/kg, po; type: ADME, organism-based, Macaca fascicularis; parameters: dose 2 mg/kg, route oral; conditions: plasma; procedure, shortened: as §3
[22] = Half life in cynomolgus monkey at 1 mg/kg, iv; type: ADME, organism-based, Macaca fascicularis; parameters: dose 1 mg/kg, route intravenous; conditions: in vivo; procedure, shortened: as §2
[23] = Plasma clearance in dog at 1 mg/kg, iv; type: ADME, organism-based, Canis lupus familiaris; parameters: dose 1 mg/kg, route intravenous; procedure, shortened: as §1
[24] = Oral bioavailability in BALB/c mouse at 12 mg/kg; type: ADME, organism-based; conditions: in vivo; procedure, shortened: as §2
[25] = Tmax in cynomolgus monkey at 2 mg/kg, po; type: ADME, organism-based, Macaca fascicularis; parameters: dose 2 mg/kg, route oral; conditions: in vivo; procedure, shortened: as §1
Liver microsomes [26] = test: Metabolic stability in human liver microsomes assessed as glutathione conjugate at 30 uM in presence of glutathione; type: ADME, Microsome; procedure, shortened: as §4
[27] = AUC in dog at 1 mg/kg, iv; type: ADME, organism-based, Canis lupus familiaris; parameters: dose 1 mg/kg, route intravenous; conditions: plasma; procedure, shortened: as §3
[28] = Plasma clearance in BALB/c mouse at 6 mg/kg, iv; type: ADME, organism-based; parameters: dose 6 mg/kg, route intravenous; procedure, shortened: as §1
[29] = Tmax in dog at 2 mg/kg, po; type: ADME, organism-based, Canis lupus familiaris; parameters: dose 2 mg/kg, route oral; conditions: in vivo; procedure, shortened: as §1
[30] = Metabolic stability in mouse liver microsomes assessed as glutathione conjugate at 30 uM in presence of glutathione; type: ADME, Microsome; procedure, shortened: as §4
[31] = Volume of distribution at steady state in Sprague-Dawley rat at 5 mg/kg, ia; type: ADME, organism-based; parameters: dose 5 mg/kg, route intra-arterial; conditions: in vivo, read-out: Vdss; procedure, shortened: as §1
[32] = Tmax in BALB/c mouse at 12 mg/kg, po; type: ADME, organism-based; parameters: dose 12 mg/kg, route oral; conditions: in vivo; procedure, shortened: as §1
[33] = Volume of distribution at steady state in BALB/c mouse at 6 mg/kg, iv; type: ADME, organism-based; parameters: dose 6 mg/kg, route intravenous; conditions: in vivo, read-out: Vdss; procedure, shortened: as §1
[34] = Cmax in Sprague-Dawley rat at 10 mg/kg, po; type: ADME, organism-based; parameters: dose 10 mg/kg, route oral; conditions: in vivo; procedure, shortened: as §2
[35] = Cmax in cynomolgus monkey at 2 mg/kg, po; type: ADME, organism-based, Macaca fascicularis; parameters: dose 2 mg/kg, route oral; conditions: in vivo; procedure, shortened: as §2
[36] = Volume of distribution at steady state in dog at 1 mg/kg, iv; type: ADME, organism-based, Canis lupus familiaris; parameters: dose 1 mg/kg, route intravenous; conditions: in vivo, read-out: Vdss; procedure, shortened: as §1
[37] = Half life in Sprague-Dawley rat at 5 mg/kg, ia; type: ADME, organism-based; parameters: dose 5 mg/kg, route intra-arterial; conditions: in vivo; procedure, shortened: as §2

## COC(=O)N(CC(=O)O)Cc1cccc(OCc2nc(-c3ccc(Cl)cc3)oc2C)c1
[1]
  clearance: 8.9 mL/min/kg
[2]
  bioavailability: 91%
[3]
  Cmax: 1 µM
[4]
  AUC(0-8h): 33.9 µM·h
[5]
  solubility thermodynamic: 280 µg/mL (≈ 629 µM)
[6]
  half-life: 3 h
[7]
  clearance: 4.3 mL/min/kg
[8]
  AUC(0-8h): 19.3 µM·h
[9]
  AUC: 88 µM·h
[10]
  half-life: 7.9 h
[11]
  Vd: 3.5 L/kg
[12]
  AUC: 5.8 µM·h
Liver microsomes [13]
  Stability: Stable
[14]
  solubility thermodynamic: > 4000 µg/mL
[15]
  AUC: 48 µM·h
[16]
  Cmax: 23.8 µM
[17]
  bioavailability: 58%
[18]
  Tmax: 0.4 h
[19]
  AUC: 4.5 µM·h
[20]
  bioavailability: 75%
[21]
  AUC: 8.5 µM·h
[22]
  half-life: 11.9 h
[23]
  clearance: 9.5 mL/min/kg
[24]
  bioavailability: 88%
[25]
  Tmax: 0.8 h
Liver microsomes [26]
  Stability: Stable
[27]
  AUC: 3.9 µM·h
[28]
  clearance: 10.8 mL/min/kg
[29]
  Tmax: 0.9 h
[30]
  Stability: Stable
[31]
  Vd: 0.7 L/kg
[32]
  Tmax: 0.25 h
[33]
  Vd: 1.3 L/kg
[34]
  Cmax: 43 µM
[35]
  Cmax: 1.9 µM
[36]
  Vd: 1.8 L/kg
[37]
  half-life: 3.2 h
